Active and inactive are the calls of the source. No cut-off for these calls is given here.
Columns and labels:
[1] = target: T1, Androgen receptor (Homo sapiens, UniProt P10275); test: Inhibition of DHT-induced androgen receptor transactivation in human LNCaP cells after 24 hrs by luciferase reporter gene assay relative to control; format: cell-based
T1 sequence (P10275 whole entry): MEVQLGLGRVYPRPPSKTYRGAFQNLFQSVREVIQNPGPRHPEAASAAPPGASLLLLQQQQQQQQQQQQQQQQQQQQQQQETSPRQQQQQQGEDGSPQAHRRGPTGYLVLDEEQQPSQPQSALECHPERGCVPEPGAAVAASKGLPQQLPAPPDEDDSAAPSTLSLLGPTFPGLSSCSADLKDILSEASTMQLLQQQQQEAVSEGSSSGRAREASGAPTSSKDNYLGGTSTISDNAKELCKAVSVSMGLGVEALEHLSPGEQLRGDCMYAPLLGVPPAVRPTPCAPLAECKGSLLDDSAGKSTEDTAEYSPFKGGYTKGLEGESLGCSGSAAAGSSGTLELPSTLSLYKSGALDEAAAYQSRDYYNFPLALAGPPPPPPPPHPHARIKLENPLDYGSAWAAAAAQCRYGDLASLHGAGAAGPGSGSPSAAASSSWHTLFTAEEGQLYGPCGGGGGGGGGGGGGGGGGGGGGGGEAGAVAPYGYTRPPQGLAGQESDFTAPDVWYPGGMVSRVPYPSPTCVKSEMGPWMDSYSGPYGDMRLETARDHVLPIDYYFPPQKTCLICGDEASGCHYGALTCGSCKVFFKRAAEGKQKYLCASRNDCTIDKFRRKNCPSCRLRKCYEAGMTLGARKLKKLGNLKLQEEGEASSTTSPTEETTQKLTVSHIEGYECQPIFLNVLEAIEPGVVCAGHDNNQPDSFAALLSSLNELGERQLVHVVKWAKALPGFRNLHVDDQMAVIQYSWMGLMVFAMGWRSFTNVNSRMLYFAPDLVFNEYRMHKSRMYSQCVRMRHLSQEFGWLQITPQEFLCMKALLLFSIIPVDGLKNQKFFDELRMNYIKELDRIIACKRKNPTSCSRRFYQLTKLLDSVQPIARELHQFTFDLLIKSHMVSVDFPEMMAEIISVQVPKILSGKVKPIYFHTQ

[2] = target: T2, Androgen receptor (Homo sapiens) (UniProt P10275); test: Induction of AR-V7 degradation in human CWR22Rv1 cells upto 7.5 uM after 72 hrs by Western blot analysis; format: cell-based
T2 sequence (whole entry): T1 sequence (P10275 whole entry)
Outline: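 CWR22Rv1 cells treated across 0 → 7.5 μM for 72 h. Lysates analysed by Western blot for f-AR and AR-V7. EC50 taken from dose–response curves.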

[3] = target: T2, Androgen receptor (Homo sapiens); test: Induction of full length androgen receptor degradation in human CWR22Rv1 cells at 15 uM after 24 hrs by Western blot analysis; format: cell-based
Outline: (§1)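 CWR22Rv1 prostate cancer cells exposed to compound at 15 μM for 24 h. Protein lysates analysed by Western blot for f-AR and AR-V7 expression.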

[4] = target: T2, Androgen receptor (Homo sapiens); test: Induction of AR-V7 degradation in human CWR22Rv1 cells at 15 uM after 24 hrs by Western blot analysis; format: cell-based; outline: as §1
[5] = target: T3, Steroid 17-alpha-hydroxylase/17,20 lyase (Homo sapiens, UniProt P05093); test: Inhibition of CYP17 (unknown origin)
T3 sequence (P05093 whole entry): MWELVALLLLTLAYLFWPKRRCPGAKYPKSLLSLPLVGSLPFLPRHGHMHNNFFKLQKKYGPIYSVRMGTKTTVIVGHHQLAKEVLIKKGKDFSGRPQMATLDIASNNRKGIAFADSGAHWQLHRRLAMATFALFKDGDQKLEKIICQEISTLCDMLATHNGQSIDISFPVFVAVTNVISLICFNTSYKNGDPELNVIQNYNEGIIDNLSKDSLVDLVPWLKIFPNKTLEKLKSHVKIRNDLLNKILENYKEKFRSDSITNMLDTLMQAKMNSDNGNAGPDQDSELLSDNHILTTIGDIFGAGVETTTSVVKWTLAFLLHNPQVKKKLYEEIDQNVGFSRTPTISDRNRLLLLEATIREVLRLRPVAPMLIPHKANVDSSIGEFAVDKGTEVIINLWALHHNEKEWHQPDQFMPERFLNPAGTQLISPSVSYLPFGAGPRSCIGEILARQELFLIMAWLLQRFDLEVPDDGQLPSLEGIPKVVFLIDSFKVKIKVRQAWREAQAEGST
Outline: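 CYP17 enzyme activity measured in duplicate over a range of inhibitor concentrations. IC50 read from the dose–response curve as the concentration giving 50% inhibition.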

[6] = tested on: LNCaP; test: Antiproliferative activity against human LNCAP cells after 7 days by MTT assay; format: functional, cell-based; settings: 168 h
Outline: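 LNCaP cell growth measured by MTT assay. GI50, the concentration giving 50% growth inhibition, was obtained by nonlinear regression of dose–response curves pooled from at least three independent experiments; SEM < 10%.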

[7] = tested on: CWR22R; test: Antiproliferative activity against human CWR22Rv1 cells after 7 days by MTT assay; format: functional, cell-based; settings: 22Rv1, 168 h
Outline: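 MTT proliferation assay in CWR22Rv1 human prostate cancer cells. GI50, the concentration causing 50% growth inhibition, was read from dose–response curves.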

[8] = target: T2, Androgen receptor (Homo sapiens); test: Inhibition of DHT-induced androgen receptor transactivation in human LNCaP cells at 10 uM after 24 hrs by luciferase reporter gene assay relative to control; format: cell-based
Outline: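 LNCaP cells dual-transfected with the probasin luciferase reporter AAR2-luc plus the Renilla vector pRL-null. Cells treated with compound at 10 μM for 24 h with 10 nM DHT. Luminescence read and normalized to Renilla activity. Result expressed as fold induction over unstimulated baseline. Replicates from three independent experiments.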

[9] = tested on: CWR22R; test: Antitumor activity against human CWR22Rv1 cells xenografted in SCID mouse assessed as tumor growth inhibition at 0.15 mmol/kg, ip bid administered for 5 days per week relative to control; format: functional; settings: 22Rv1, ip, 120 h, read-out: TGI

Row | SMILES | EC50 [1] | Activity [2] | Activity [3] | Activity [4] | IC50 [5] | IC50 [6] | IC50 [7] | inhibition [8] | inhibition in vivo at 150 µmol/kg [9]
1 | C[C@]12CC[C@H](n3ccnc3)CC1=CC[C@@H]1[C@@H]2CC[C@]2(C)C(n3cnc4ccccc43)=CC[C@@H]12 | 190 nM | Active | Active | Active | 0.48 µM | 1.64 µM | 2.54 µM | Active | 
2 | C[C@]12CC[C@H](OC(=O)n3ccnc3)CC1=CC[C@@H]1[C@@H]2CC[C@]2(C)C(n3cnc4ccccc43)=CC[C@@H]12 |  | Active |  | Active |  |  |  |  | 70%
3 | C[C@]12CC[C@H](OC(=S)n3ccnc3)CC1=CC[C@@H]1[C@@H]2CC[C@]2(C)C(n3cnc4ccccc43)=CC[C@@H]12 | < 100 nM |  |  |  |  | 9.57 µM | 7.52 µM | Active | 
4 | CO[C@H]1CC[C@@]2(C)C(=CC[C@@H]3[C@@H]2CC[C@]2(C)C(n4cnc5ccccc54)=CC[C@@H]32)C1 |  |  |  |  | 39 µM | 8.71 µM | 7.5 µM | Active | 
5 | CNC(=O)c1ccc(N2C(=S)N(c3ccc(C#N)c(C(F)(F)F)c3)C(=O)C2(C)C)cc1F [ENZALUTAMIDE] |  |  |  |  |  | 4.85 µM |  |  | 
6 | C[C@]12CCC=CC1=CC[C@@H]1[C@@H]2CC[C@]2(C)C(n3cnc4ccccc43)=CC[C@@H]12 |  |  |  |  |  |  |  | Active | 
7 | C[C@]12CC[C@H](O)CC1=CC[C@@H]1[C@@H]2CC[C@]2(C)C(n3cnc4ccccc43)=CC[C@@H]12 [GALETERONE] |  |  |  |  | 0.14 µM | 3.93 µM | 8.91 µM |  | 60%
8 | C[C@]12CC[C@@H]3c4ccc(O)cc4CC[C@H]3[C@@H]1CC=C2n1cnc2ccccc21 |  |  |  |  | 25.9 µM | 3.89 µM | 0.5 µM | Active | 
9 | C[C@]12CC[C@H](OCc3cccnc3)CC1=CC[C@@H]1[C@@H]2CC[C@]2(C)C(n3cnc4ccccc43)=CC[C@@H]12 |  |  |  |  |  | 4.26 µM | 0.81 µM | Active | 
10 | C[C@]12CC[C@H](OCc3ccncc3)CC1=CC[C@@H]1[C@@H]2CC[C@]2(C)C(n3cnc4ccccc43)=CC[C@@H]12 | 1650 nM | Active | Active | Active | > 15 µM | 2.45 µM | 3.24 µM | Active | 
11 | COC(=O)c1ccc2c(c1)CC[C@@H]1[C@@H]2CC[C@]2(C)C(n3cnc4ccccc43)=CC[C@@H]12 |  |  |  |  | > 15 µM | 6.91 µM | 8.74 µM | Active | 
12 | C[C@]12CC[C@H](OCc3ccccc3)CC1=CC[C@@H]1[C@@H]2CC[C@]2(C)C(n3cnc4ccccc43)=CC[C@@H]12 |  |  |  |  |  | 5.12 µM | 1.2 µM | Active | 
13 | C[C@]12CC[C@H](O)CC1=CC[C@@H]1[C@@H]2CC[C@]2(C)C(c3cccnc3)=CC[C@@H]12 [ABIRATERONE] |  |  |  |  | 0.048 µM |  |  |  | 
14 | C[C@]12CC[C@@H]3c4ccc(C(=O)O)cc4CC[C@H]3[C@@H]1CC=C2n1cnc2ccccc21 |  |  |  | Active |  |  |  | Active | 
15 | C[C@]12CC[C@H]3[C@@H](C[C@@H](n4ccnc4)C45CC4CC[C@]35C)[C@@H]1CC=C2n1cnc2ccccc21 (some centres not stated) | 470 nM |  |  |  |  | 6.61 µM | 12.3 µM | Active | 
16 | C[C@]12CC[C@@H](n3ccnc3)CC1=CC[C@@H]1[C@@H]2CC[C@]2(C)C(n3cnc4ccccc43)=CC[C@@H]12 |  |  |  |  |  | 8.91 µM | 9.88 µM | Active | 
